# Laboratory results reported in the array DNA melting data of Ke et al. (doi:10.1101/2024.01.08.574731).
# Key:
# [1] = folding enthalpy; higher = less favourable; fluorescence melt of hairpins on a sequencing array, two-state fit; settings: sodium 0.088 M
# Outline: (§1)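 Library hairpins on a sequenced MiSeq flow cell carried annealed Cy3 and quencher oligos, and their Cy3 fluorescence was imaged in 50 mM Na-HEPES pH 8.0 with 25 mM NaCl, in 2.5 °C steps up to 60 °C. Signals were normalised to Cy3 before quenching and to control constructs. Melting temperature and folding enthalpy were obtained from bootstrapped two-state fits, combined by inverse-variance weighting across four replicates, and the fitted temperatures were then raised by 9.35 °C to match UV melts.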
# [2] = melting temperature; fluorescence melt of hairpins on a sequencing array, two-state fit, raised by 9.35 °C to match UV melts; settings: sodium 0.088 M
# Outline: as §1
Sequence,folding enthalpy [1] [kcal/mol],Tm [2] [°C]
GCTCACGAAAGTGCCAGC ((((((....)))..))),-13.1,33.5
GACCATGCGAAAGCAGTC (((..(((....)))))),-10.6,30.2
GCTCGGCGAAAGCCACGC ((..(((....)))..)),-11.5,43.3
GAGACCGGAAACAGTCTC (((((.(....).))))),-27.5,40.4
GAGAAAGAAATTTCTC ((((((....)))))),-18.8,36.4
GCTGGTACGAAAGTAAGC (((..(((....)))))),-16.2,34.2
GTAAGCGGAAACACTTAC (((((.(....).))))),-29.8,35.6
GTGAGCGAAAGCTTCCAC ((((((....)))..))),-15.2,28.7
GGCGTGGGAAACCGCGTC (.((.((....)).)).),-27.4,52.2
GTCATTGGAAACAGTGAC ((((.((....)).)))),-33.7,43.9
GCGTTCTCACGC ((((....)))),-25.9,50.6
GGTGTCGAAAGACTTACC ((((((....)))..))),-17.7,37.4
GATCGAAACGTCGATC ((((((....)))))),-41.4,50.3
GATCCGCCACGGATC ((((((...)))))),-37,57.2
GAGATCACGAAAGTGCTC (((..(((....)))))),-12.1,29.9
GGAAGGCGAAAGCCCTCC (((.(((....))).))),-16.8,48.7
GCTACGCGAAAGCAAAGC (((..((....))..))),-13.2,44.1
GACCCTGAAAAGGGTC ((((((....)))))),-33.7,67.5
GATCGTTCGTACGATC ((((((....)))))),-44.1,55.5
GGCCCCGAAAGGGGAGCC ((((((....)))..))),-12.8,59.1
GTGTGCGAAAGCATTCAC ((((((....)))..))),-15.8,38.3
GCAGCGCGAAAGCGACGC ((..(((....)))..)),-18.4,60.7
GATCGTCTCTACGATC ((((((....)))))),-38.4,54.5

Sequence,folding enthalpy [1] [kcal/mol],Tm [2] [°C]
GATCGTTTGGACGATC ((((((....)))))),-44.5,56.3
GTGGAACGAAAGTTACAC (((.(((....))).))),-40.4,57
GTATCCCGAAAGGGGTAC (((.(((....))).))),-38.2,55.6
GGAAATGGAAACATTTCC (((((((....))))))),-41.5,56.5
GAACTCCCGAAAGGGTTC (((..(((....)))))),-12.6,31.7
GGCCGTGGAAACGTGGCC ((((..(....)..)))),-39.9,55.5
GCTAACGAAAGTTAGAGC ((((((....)))..))),-16.1,45.8
GTTTTCGGAAACGGAAAC ((((.((....)).)))),-27.1,47.1
GTCCTCGAAAGAGCGAC ((((((....))).))),-21.4,45.4
GGCTAGGGAAACTTAGCC (((((.(....).))))),-37.1,49.4
GGGTAGGGAAACCTACTC (.(((((....))))).),-18.7,44.6
GATCGTCGTTACGATC ((((((....)))))),-36,55.6
GTAAATCCGAAAGGATAC (((..(((....)))))),-11,33.8
GCTGACGGAAACGTCAAC (.(((((....))))).),-14.3,43.2
GCCTTGCGAAAGCACCGC ((..(((....)))..)),-10.6,42.6
GCGACGCGAAAGCATAGC ((.(.((....)).).)),-18.8,62.7
GGGATGGGAAACCACCCC (((.(((....))).))),-32,47.3
GCGTAGCACGC ((((...)))),-11,68.2
GCTTAGGCGAAAGCCAGC (((..(((....)))))),-15.1,44.4
GCGCTGCGAAAGCGGGGC ((.(.((....)).).)),-28.8,67.8
GATGGTGGAAACGCTATC (((.(.(....).).))),-16.2,31.3
GATCGCAGAAGCGATC ((((((....)))))),-30.8,66.9
GATCACATGAGTGATC ((((((....)))))),-42.1,55.7

Sequence,folding enthalpy [1] [kcal/mol],Tm [2] [°C]
GAGGCTGGAAACGGCTTC ((.((.(....).)).)),-20.8,36.6
GTGGGAGCGAAAGCTCAC (((..(((....)))))),-19.2,62.9
GCTTTTGGAAACAAAGGC ((.((((....)))).)),-28.9,43
GGGCCACCGAAAGGTCCC (((..(((....)))))),-17.8,41.3
GCGCAGCGAAAGCGCCGC (((..((....))..))),-13.1,59.4
GAGGCCGGAAACGGCCCC (.(((((....))))).),-6.76,51.2
GCGTTGCGAAAGCAGGGC ((..(((....)))..)),-23.5,55.7
GTTGAAGGAAACTTCAAC (((((((....))))))),-51.5,54.2
GCCCGGCGAAAGCCTTGC ((..(((....)))..)),-8.46,35.7
GTTGGGAAACCAAC (((((....))))),-27.9,51.7
GCTAGACGAAAGTCAGC (((.(((....)))))),-23.1,54.2
GCAAGGCGAAAGCCGTGC (((.(((....))).))),-22.8,68
GCCAATGGAAACATTAGC ((.((((....)))).)),-17.4,32.1
GCCGTAGAAATACGGC ((((((....)))))),-42.4,64
GAGGAAACGAAAGTTCTC (((..(((....)))))),-13.3,24.6
GACTTAGGAAACTAGGTC (((.(((....))).))),-32.1,36.8
GTGCGACGAAAGTCCCAC (((.(((....))).))),-30.8,47.4
GTAACCCGAAAGGGCTAC (((.(((....))).))),-20,45.6
GGAAGGACGAAAGTCTCC (((..(((....)))))),-12.8,33.1
GCTAAACGAAAGTTGAGC (((.(((....))).))),-31.8,50.8
GCCCTTCCGAAAGGAGGC (((..(((....)))))),-17.7,41.1
GGTGCCGAAAGGCGACC ((((((....))).))),-16.8,61
GTAGGTGGAAACACCTAC (((((((....))))))),-36.7,60.5

Sequence,folding enthalpy [1] [kcal/mol],Tm [2] [°C]
GATCTATCGTTAGATC ((((((....)))))),-19.4,37.8
GCGTAGAACGC ((((...)))),-23.7,54.6
GATCCCCAGAGGGATC ((((((....)))))),-31.7,59.8
GGTCTAGGAAACTGGACC ((((.((....)).)))),-41.6,51
GATCCTGACAGGATC ((((((...)))))),-38.9,55.7
GATCAGGGAACTGATC ((((((....)))))),-33,55.5
GTCGCCACGAAAGTGGAC (((..(((....)))))),-9.49,35.7
GCGTGCTACGC ((((...)))),-18.7,62
GCGGCCACCCGC ((((....)))),-19.8,59.5
GTATACCGAAAGGTCTAC (((.(((....))).))),-22.4,40.7
GTCTACGAAAGTAGGGAC ((((((....)))..))),-16.2,32.3
GTTCGCGGAAACGCGAGC (.(((((....))))).),-15.7,59.2
GGCAGTTCGAAAGAAGCC (((..(((....)))))),-16.3,34.5
GGATTCGAAAGAACTTCC ((((((....)))..))),-8.73,28.4
GATCGGTCGACCGATC ((((((....)))))),-49.7,61.4
GGACGGCGAAAGCCCTCC (((.(((....))).))),-20.5,41.4
GCTATGCGAAAGCCTTGC ((.(.((....)).).)),-12.7,30
GATCTTCCATAAGATC ((((((....)))))),-33.9,43.4
GCTGTGCGAAAGCCCTGC ((.(.((....)).).)),-15.3,41.9
GACTCGCGAAAGCGCGTC (((.(((....))).))),-23.6,55.9
GGAAGCGAAAGCTTATCC ((((((....)))..))),-9.74,34.6
CGGAACGGAAACGTGCCG (((.(((....))).))),-44.3,56
GAAATGCGAAAGCAATTC (((.(((....))).))),-20,45.3
